The record followed here is ChEMBL document CHEMBL1629604, “Targeting type III secretion in Yersinia pestis” (Antimicrob Agents Chemother, 2009).

The subject of series [1] is Escherichia coli. Briefly: Inhibition of T3SS-mediated Tir secretion in enteropathogenic Escherichia coli KC14 harboring pKC17 at after 2 hrs by Western blotting. On the technique in general: Immunoblotting shows a protein as a band on a membrane.
The test system of series [2] is HeLa. Briefly: Cytotoxicity against human HeLa cells assessed as LDH release up to 60 uM after 3 hrs. Format: cell-based. In short, it runs like this:
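HeLa cells seeded 1 day before in DMEM with 3% heat-inactivated FBS, then exposed to compound up to 60 μM at 37°C for 2–3 h. LDH in supernatant measured by kit. 0.1% Triton X-100 lysis gave the maximum and untreated cells the baseline; % cytotoxicity was calculated relative to both. Mean of three independent assays.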
Background: LDH in the medium is a marker of cell lysis.

Series [3] has as its system HeLa. Briefly: Inhibition pCD1 positive Yersinia pestis JG153 T3SS-mediated morphological changes in human HeLa cells after 3 hrs. The format is cell-based.
For series [4], the system named is HeLa. Kind of series: Cytotoxicity against human HeLa cells assessed as cell detachment up to 60 uM after 3 hrs. The format is cell-based. The essentials:
(§1)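 HeLa monolayers seeded 1 day before at 1×10^5 cells/well in DMEM with 3% heat-inactivated FBS. Compound applied, cells incubated 37°C for 3 h. Monolayer disruption scored by microscopy as rounding and as percentage of cells detached from the plate.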

For series [5], the system named is Yersinia pestis. Kind of series: (§2) Inhibition of T3SS-mediated YopH secretion in Yersinia pestis JG401 after 2 hrs by Western blotting.
In series [6] the test system is Yersinia pestis. Briefly: (§3) Inhibition of T3SS-mediated YopD secretion in Yersinia pestis JG401 after 2 hrs by Western blotting.
The subject of series [7] is Yersinia pestis. Kind of series: Toxicity in Yersinia pestis JG153 assessed as growth inhibition at 60 uM measured 6 mins intervals for 24 hrs. The format is organism-based.
Series [8] has as its system Yersinia pestis. Briefly: Inhibition of translocation of YopE::Bla fusion from pMM85 expressing Yersinia pestis JG153 to human HeLa cells at 80 uM after 3 hrs by fluorescence microscopic analysis. Format: functional, organism-based.
Series [9] concerns Yersinia pestis. Briefly: (§4) Inhibition of T3SS-mediated YopM secretion in Yersinia pestis JG401 after 2 hrs by Western blotting.
For series [10], the system named is HeLa. Kind of series: Cytotoxicity against human HeLa cells assessed as cell rounding up to 60 uM after 3 hrs. The format is cell-based. In short, it runs like this:
as §1

In series [11] the test system is Yersinia pestis. Briefly: Inhibition of translocation of YopE::Bla fusion from pMM85 expressing Yersinia pestis JG153 to human HeLa cells at 40 uM after 3 hrs by fluorescence microscopic analysis. The format is functional.
A short description of series [12]: as §2.
Series [13] can be described thus: as §3.
Series [14] in a line: as §4.
For series [15], the system named is Yersinia pestis. Kind of series: Inhibition of T3SS-mediated YopD secretion in Yersinia pestis JG401 at up to 60 uM after 2 hrs by Western blotting.
Series [16] relates to Yersinia pestis. Briefly: Inhibition of T3SS-mediated YopD secretion in Yersinia pestis JG401 at 15 uM after 2 hrs by Western blotting.
For series [17], the system named is Yersinia pestis. Briefly: Inhibition of T3SS-mediated YopM secretion in Yersinia pestis JG401 t up to 60 uM after 2 hrs by Western blotting.

Structures are written as SMILES. Activity calls are given as the source filed them. The calls are words filed in the database; no cut-off is given here.

The inhibition is the percentage by which the read-out fell short of the control. In the case of `Cc1ccc(-c2nn(-c3ccccc3)cc2C2CC(c3cccs3)=NN2C(=O)CCCC(=O)O)cc1` (stereo unspecified), the INCC50 entry in series [1] is “inactive”. Moreover, the Activity result in series [2], in [4], in [7] and in [10] was “Non-toxic” each time. Further, the inhibition result in [3], in [5], in [6] and in [9] was “Dose-dependent effect” throughout. For the same compound, the inhibition result in series [8] is “inactive”.

As to `O=C(N/N=C/c1cc(Br)cc(Br)c1O)c1ccc([N+](=O)[O-])cc1`, in [7], the Activity result is “Toxic”.

`O=C(Nc1cccc(C2=NCCN2)c1)Nc1cccc(C2=NCCN2)c1` [IMIDOCARB DIPROPIONATE] gave an inhibition at 40 µM in series [11] of 50%.

For `Cc1ccc(CSc2nc(C(=O)O)ccc2C#N)cc1`, the inhibition in [1] (concentration not given here) is 96%; in series [3] it was “Dose-dependent effect”; in [5], “Dose-dependent effect”; in [6] it was “Dose-dependent effect”; in series [9] it was “Dose-dependent effect”. Besides, the Activity entry in series [2], in series [4], in series [7] and in [10] was “Non-toxic” throughout. The inhibition entry in series [8] was “inactive”.

Broadly, the IC50 is the midpoint of a concentration-inhibition curve. The low end stands for inhibition by little substance, the high end for a need for much substance. As to `Cc1cc(O)ccc1Sc1ccc(O)cc1C`, the inhibition entry in series [1] is “inactive”. Further, the Activity result in series [2] was “Toxic”; in series [4], “Toxic”; in series [7], “Non-toxic”; in series [10], “Toxic”. Moreover, the IC50 in series [12], in series [13] and in series [14] was 10 µM in each case. Besides, the inhibition entry in series [5], in series [6] and in [9] was “Dose-dependent effect” in each case.

For the compound `O=C(Nc1cccc(C2=NCCN2)c1)Nc1cccc(C2=NCCN2)c1`, the inhibition result in series [15] and in [17] was “inactive” each time. The inhibition in [1] (concentration not given here) is 81%; in [3], “Dose-dependent effect”; in series [5], “Dose-dependent effect”; in series [6], “Dose-dependent effect”; in series [16], 50%; in [9] it was “Dose-dependent effect”. Further, the inhibition result in series [8] is “Active”.

With `O=C(Nc1cccc(C2=NCCN2)c1)Nc1cccc(C2=NCCN2)c1` [IMIDOCARB], the Activity result in series [2], in series [4], in [7] and in series [10] was “Non-toxic” each time.
